High-throughput results from PubChem BioAssay.
NR2E3 ag-1: NR2E3 agonists in two-hybrid cells, primary screen, cell-based, luminescence, CHO-S, Gal4-NCOR/VP16-NR2E3 | luciferase | AID 602229, 2012 | inhibition of corepressor binding, % at 3.98 µM | Photoreceptor-specific nuclear receptor (Homo sapiens), Q9Y5X4 | 360,000 tested, 0.35% active;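 active = inhibition above the mean of all tested compounds plus 3 SD, cut at about 70% in these data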;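 also: 0% = DMSO with NR2E3 transfected cells and 100% = cells lacking NR2E3 construct; higher means lower luciferase signal from less NR2E3 corepressor binding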
NR2E3 ag-2: inhibitors of NR2E3-RetCOR corepressor binding, primary screen, NR2E3 agonist project, biochemical, TR-FRET, GST-NR2E3, biotin-RetCOR. 320,000 tested, 0.12% active. Photoreceptor-specific nuclear receptor (Homo sapiens), Q9Y5X4. inhibition of corepressor binding, % at 4.78 µM. 1536-well. AID 2300, 2010;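 active = percent inhibition above the cutoff of mean plus 3 SD of all tested compounds, set per screening campaign, cut at about 20% in these data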;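 also: 0% = DMSO wells and 100% = biotin wells as full block of FRET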
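Test system: GST-NR2E3 and biotin-RetCOR proteins | Quantity: 1.35 nM GST-tagged NR2E3 final | Medium: Tris pH 7.5 | Also added: 7 nM biotin-RetCOR | Dosing: Compound at 4.8 µM, single dose | Timing: 5 h at 4 °C | Detection: Time-resolved FRET | Read-out basis: Percent inhibition | Benchmarks: Biotin wells as high control, 0.6% DMSO wells as low control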
MT1-MMP act inh: blockers of MT1-MMP proenzyme processing, primary screen, HT1080 RFP-PRO-GFP cells, GFP/RFP fluorescence; 360,000 tested, 0.061% active; GFP/RFP ratio fluorescence, overnight; percent of plate control window, DMSO zero; GFP/RFP ratio change, % at 20 µM;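 active = GFP/RFP ratio change of at least 30% with cell ATP level not reduced by more than half and red fluorescence within 50% of control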
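Test system: HT1080 cells expressing an RFP-PRO-GFP fluorescent reporter construct / Compound dosing: single-point 20 µM compound, 1% DMSO / Schedule: cells overnight before dosing, compound overnight, 37 °C, 5% CO2 / Evaluation: GFP/RFP fluorescence ratio / Control set: DMSO and RFP-L50D-GFP cell wells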
Vif inh: HIV Vif self-association inhibitors, primary screen, imaging, HEK293T, single point | inhibition, % at 7.49 µM | HEK293T cells, Vif self-association by quenched fluorescence, 24 h | 340,000 tested, 0.35% active; in the data active = inhibition above about 50%, passing the limit was not always enough
DAGLB inh: DAGLB lipase inhibitors, primary screen, biochemical, fluorescence, HTS. Diacylglycerol lipase-beta (Homo sapiens), Q8NCG7. inhibition, % at 5.17 µM. HEK293T DAGLB membrane lysate, EnzChek fluorogenic substrate. 340,000 tested, 0.059% active; in the data active = inhibition above about 34%;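 also: 0% = enzyme with vehicle and 100% = wells lacking enzyme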
Target sequence (Q8NCG7 whole entry, looked up): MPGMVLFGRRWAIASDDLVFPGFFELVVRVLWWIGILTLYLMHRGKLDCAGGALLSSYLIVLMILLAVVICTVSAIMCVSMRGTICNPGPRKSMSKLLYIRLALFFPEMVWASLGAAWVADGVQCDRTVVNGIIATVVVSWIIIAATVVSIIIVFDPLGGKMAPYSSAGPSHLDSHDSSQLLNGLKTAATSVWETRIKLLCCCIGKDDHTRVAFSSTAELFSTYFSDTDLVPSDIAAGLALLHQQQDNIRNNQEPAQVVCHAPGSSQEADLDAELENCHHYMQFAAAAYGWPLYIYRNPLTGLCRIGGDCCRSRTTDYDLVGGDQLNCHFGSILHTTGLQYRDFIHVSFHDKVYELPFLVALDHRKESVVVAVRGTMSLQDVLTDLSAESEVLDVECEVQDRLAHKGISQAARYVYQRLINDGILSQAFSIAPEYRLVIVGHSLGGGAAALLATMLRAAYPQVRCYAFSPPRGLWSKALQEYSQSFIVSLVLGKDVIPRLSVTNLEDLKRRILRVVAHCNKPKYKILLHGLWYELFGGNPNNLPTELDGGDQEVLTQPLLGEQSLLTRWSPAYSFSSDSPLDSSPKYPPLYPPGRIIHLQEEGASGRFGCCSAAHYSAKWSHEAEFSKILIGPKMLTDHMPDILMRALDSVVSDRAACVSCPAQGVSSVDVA
HCV core dimer: inhibitors of HCV core protein dimerization, primary screen, biochemical, TR-FRET, high-throughput | AID 1899, 2009 | TR-FRET GST/Flag-core106 dimerization, 1536-well | inhibition, % at 5 µM | 300,000 tested, 0.33% active;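 active = inhibition above the mean of all tested compounds plus 3 SD, set per screening campaign, cut at about 45% in these data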
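Assay system: tagged HCV core106 pair (GST and Flag); medium: KF-containing HEPES buffer, pH 7.45, DTT, CHAPS, BSA; also added: Eu donor and XL665 acceptor anti-tag antibodies; dosing: 5 µM single dose; timing: compound-protein-antibody incubation 4 h at 22.5 °C; signal: TR-FRET 671 and 617 nm emission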
Active calls of the source: *. In the library only some 1.1% were active in any assay of this set; here they are far more common.

`CC(NC(=O)C(CC(=O)OC(C)(C)C)NC(=O)OC(C)(C)C)C(N)=O` (stereo unspecified) gave NR2E3 ag-1 -8, NR2E3 ag-2 -5, MT1-MMP act inh 0, Vif inh 55*, DAGLB inh 0 and HCV core dimer -3.
`COc1ccc(OCc2cnc(Cl)s2)cc1` gave NR2E3 ag-1 -27, NR2E3 ag-2 -1, MT1-MMP act inh 1, Vif inh 55*, DAGLB inh -7 and HCV core dimer -4.
For CC(CNC(=O)C1CCCN(S(=O)(=O)N2CCOCC2)C1)c1ccccc1 (stereo unspecified) the results were NR2E3 ag-1 -14, NR2E3 ag-2 1, MT1-MMP act inh -3, Vif inh 0, DAGLB inh -1 and HCV core dimer 3.
`Cc1cc(C)c(-c2csc(NC(=O)C3=NN(c4ccccc4)C(=O)CC3)n2)c(C)c1` gave NR2E3 ag-1 3, NR2E3 ag-2 -1, MT1-MMP act inh -16, Vif inh -1, DAGLB inh 0 and HCV core dimer 46*.
`Cc1ccc(Cn2c(=N)c(C(=O)NCc3ccco3)cc3c(=O)n4ccccc4nc32)cc1` gave NR2E3 ag-1 -14, NR2E3 ag-2 2, MT1-MMP act inh -16, Vif inh 3, DAGLB inh 5 and HCV core dimer 63*.
`C/C=C/COC(=O)c1[nH]c2c(c1C)C(=O)CC(c1ccco1)C2` (stereo unspecified) gave NR2E3 ag-1 -4, NR2E3 ag-2 -1, MT1-MMP act inh 3, Vif inh 0, DAGLB inh 1 and HCV core dimer 53*.
COCCCNC(=O)c1csc([C@@H]2O[C@H](CO)[C@H](O)[C@H](O)[C@H]2O)n1 was read as NR2E3 ag-1 0, MT1-MMP act inh 3 and Vif inh 8.
For C=CCOC(=O)C1=C(C)NC(SCC(=O)Nc2nccs2)=C(C#N)C1c1cccs1 (stereo unspecified) the results were NR2E3 ag-1 -69, NR2E3 ag-2 3, MT1-MMP act inh -8, Vif inh 0, DAGLB inh -3 and HCV core dimer 49*.
Screening Cc1ccc(-n2c(-c3nn(C)cc3Cl)n[nH]c2=S)cc1 returned NR2E3 ag-1 -27, NR2E3 ag-2 3, MT1-MMP act inh -1, Vif inh 2, DAGLB inh 1 and HCV core dimer -11.
CN(C)CCNc1ncnc2c1ncn2[C@H]1CN(Cc2ccc(-c3ccccc3)cc2)C[C@@H](CO)O1 was read as NR2E3 ag-1 -13, MT1-MMP act inh 0 and Vif inh 8.
Screening COc1cccc(S(=O)(=O)Nc2ccc3c(c2)C(=O)N(C)C[C@H](OC)[C@H](C)CN[C@@H](C)CO3)c1 returned MT1-MMP act inh 0.
For O=C(CCC(=O)Nc1ccccc1)NNC(=O)CCc1ccccc1 the results were NR2E3 ag-1 -4, NR2E3 ag-2 1, MT1-MMP act inh 1, Vif inh 22, DAGLB inh -1 and HCV core dimer 5.
`COc1cc(NC(=O)COc2ccccc2[N+](=O)[O-])ccc1NC(=O)c1cccs1` gave NR2E3 ag-1 -5, MT1-MMP act inh -3, Vif inh 53* and DAGLB inh 6.
`CN(C)c1ccc(C(=O)c2ccc(O)cc2O)cc1` gave NR2E3 ag-1 -90, NR2E3 ag-2 1, MT1-MMP act inh -2, Vif inh -16, DAGLB inh 2 and HCV core dimer -5.
`O=C(Nc1ccc2[nH]c3c(c2c1)CCCC3)c1ccco1` gave NR2E3 ag-1 -14, NR2E3 ag-2 0, MT1-MMP act inh 2, Vif inh 6, DAGLB inh 5 and HCV core dimer 47*.
COc1ccc(N2C(=NC(=O)C(C)Oc3ccccc3)SC3CS(=O)(=O)CC32)cc1 (stereo unspecified) was read as NR2E3 ag-1 -25, NR2E3 ag-2 3, MT1-MMP act inh -3, Vif inh 7, DAGLB inh 1 and HCV core dimer 3.
`CCC(C)C(=O)Nn1c(C2CC2)nc2cc(OC)c(OC)cc2c1=O` (stereo unspecified) gave NR2E3 ag-1 7, NR2E3 ag-2 3, MT1-MMP act inh 0, Vif inh 125*, DAGLB inh 0 and HCV core dimer -1.
Screening Cc1cc(NC(=O)c2cc(-c3ccncc3)nc3c(C)cccc23)no1 returned NR2E3 ag-1 -65, NR2E3 ag-2 3, MT1-MMP act inh -6, Vif inh -1, DAGLB inh 0 and HCV core dimer 54*.
Screening COc1cc2oc(=O)ccc2c(OC)c1CC(O)C(C)(C)O (stereo unspecified) returned NR2E3 ag-1 -6, NR2E3 ag-2 3, MT1-MMP act inh 0, Vif inh -3, DAGLB inh -3 and HCV core dimer 8.
Screening Cc1ccc(NCc2nnc(SCC(=O)c3ccccc3)n2Cc2ccco2)c(C)c1 returned NR2E3 ag-1 4, NR2E3 ag-2 3, MT1-MMP act inh -8, Vif inh -2, DAGLB inh -1 and HCV core dimer 64*.
`CCOC(=O)c1c(S(=O)(=O)Nc2ccc(C)cn2)c(C)n(C)c1C` gave NR2E3 ag-1 2, NR2E3 ag-2 1, MT1-MMP act inh 0, Vif inh -2, DAGLB inh 1 and HCV core dimer -8.
For NC(=NCCc1c[nH]c2ccccc12)NC(=O)c1ccc(F)cc1 the results were NR2E3 ag-1 5, NR2E3 ag-2 2, MT1-MMP act inh 11, Vif inh -4, DAGLB inh 0 and HCV core dimer -6.
CC1Cc2ccccc2N1C(=O)COC(=O)c1ccccc1NCCO (stereo unspecified) was read as NR2E3 ag-1 16, NR2E3 ag-2 0, MT1-MMP act inh 4, Vif inh 66*, DAGLB inh 2 and HCV core dimer -3.
Screening O=[N+]([O-])c1ccc(N/N=C/c2ccc(OCc3cccc4ccccc34)cc2)nc1 returned NR2E3 ag-1 -122, NR2E3 ag-2 5, MT1-MMP act inh -91, Vif inh 149*, DAGLB inh -3 and HCV core dimer 12.
`COc1ccc(CCNC(=O)[C@@H](NC(N)=O)C(C)C)cc1` gave NR2E3 ag-1 -12, NR2E3 ag-2 -2, MT1-MMP act inh 0, Vif inh 51*, DAGLB inh 1 and HCV core dimer 4.
